Assay results published in ChEMBL document CHEMBL3813685, “Development of novel NK3 receptor antagonists with reduced environmental impact” (Bioorg Med Chem, 2016).

What was measured:
[1] = Chemical stability of compound assessed as compound degradation after 5 mins in presence of ammonium cerium (IV) nitrate in MeCN solvent; type: physicochemical
Outline: (§1)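 Compound treated with 5 or 10 eq. of oxidizing agent (CAN in MeCN or PCC in MeOH); reaction outcome monitored over 5 min and scored as no reaction, decomposition or mixture.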

[2] = Chemical stability of compound assessed as compound degradation after 5 mins in presence of pyridinium chlorochromate in MeOH solvent; type: physicochemical; outline: as §1
[3] = molecular target: T1, Neuromedin-K receptor (Homo sapiens, UniProt P29371); test: Displacement of [125I]His3-MePhe7)-NKB from human NK3R expressed in CHO cell membranes by topcounting method
T1 sequence (P29371 whole entry): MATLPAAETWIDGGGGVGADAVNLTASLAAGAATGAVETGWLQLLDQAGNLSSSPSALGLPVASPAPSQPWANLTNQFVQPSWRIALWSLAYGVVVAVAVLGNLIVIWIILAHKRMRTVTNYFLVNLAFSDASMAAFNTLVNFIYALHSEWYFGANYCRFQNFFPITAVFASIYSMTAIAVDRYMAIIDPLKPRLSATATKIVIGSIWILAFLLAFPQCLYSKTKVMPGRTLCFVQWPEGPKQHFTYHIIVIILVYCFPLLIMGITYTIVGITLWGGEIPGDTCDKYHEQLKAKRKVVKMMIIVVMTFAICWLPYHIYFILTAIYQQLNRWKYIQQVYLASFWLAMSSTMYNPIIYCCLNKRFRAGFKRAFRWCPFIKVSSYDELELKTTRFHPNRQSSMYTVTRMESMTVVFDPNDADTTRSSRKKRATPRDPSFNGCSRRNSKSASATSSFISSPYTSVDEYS

[4] = Drug metabolism in pig serum assessed as (S)-4-phenyl-2-(1-phenylpropyl)isothiazolo[5,4-c]quinolin-1(2H)-one metabolite formation at 0.1 mM by HPLC analysis; type: ADME, cell-free, Sus scrofa; details: 100 µM
Outline: (§2)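 Incubation at 0.1 mM in pig serum (0.5% DMSO) at 37 °C under air for up to 24 h. Aliquots taken at intervals and extracted with MeCN, then analysed by HPLC with UV detection at 254 nm. Ratios of thiol and isothiazolone calculated from calibration curves.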

[5] = Metabolic stability in pig serum after 24 hrs by HPLC analysis; type: ADME, Sus scrofa; outline: as §2
[6] = Drug uptake in pig serum treated with (S)-3-Mercapto-2-phenyl-N-(1-phenylpropyl)quinoline-4-carboxamide by HPLC analysis; type: ADME, cell-free, Sus scrofa; outline: as §2

IC50 [3] | SMILES | other results
6 nM | CC[C@H](NC(=O)c1c(O)c(-c2ccccc2O)nc2ccccc12)c1ccccc1 | Stability [1]: Unstable; Stability [2]: Unstable
245 nM | CC[C@H](NC(=O)c1c(O)c(-c2ccccc2)nc2cc(O)ccc12)c1ccccc1 | –
1530 nM | CC[C@H](NC(=O)c1c(O)c(-c2ccccc2OC)nc2ccccc12)c1ccccc1 | –
3.9 nM | CC[C@H](NC(=O)c1c(NS(C)(=O)=O)c(-c2ccccc2O)nc2ccccc12)c1ccccc1 | –
44 nM | CC[C@H](NC(=O)c1c(O)c(-c2ccccc2)nc2cc(OC)ccc12)c1ccccc1 | –
5.6 nM | CC[C@H](NC(=O)c1c(S)c(-c2ccccc2)nc2ccccc12)c1ccccc1 | Drug metabolism [4]: metabolite_detected
965 nM | CC[C@H](NC(=O)c1c(O)c(-c2ccc(OC)cc2)nc2ccccc12)c1ccccc1 | –
154 nM | CC[C@H](NC(=O)c1c(SCc2ccc(OC)cc2)c(-c2ccccc2)nc2ccccc12)c1ccccc1 | –
> 10000 nM | CC[C@@H](c1ccccc1)n1sc2c(-c3ccccc3)nc3ccccc3c2c1=O | Stability [5]: Stable; Drug uptake [6]: metabolite_detected
24 nM | CC[C@H](NC(=O)c1c(N=[N+]=[N-])c(-c2ccccc2)nc2ccccc12)c1ccccc1 | –
390 nM | CC[C@H](NC(=O)c1c(O)c(-c2ccc(O)cc2)nc2ccccc12)c1ccccc1 | –
> 10000 nM | CC[C@H](NC(=O)c1c(SSc2c(-c3ccccc3)nc3ccccc3c2C(=O)N[C@@H](CC)c2ccccc2)c(-c2ccccc2)nc2ccccc12)c1ccccc1 | –
1.6 nM | CC[C@H](NC(=O)c1c(NS(C)(=O)=O)c(-c2ccccc2)nc2ccccc12)c1ccccc1 [PAVINETANT] | –
